Source: PubChem BioAssay
Activity calls are given as the source filed them.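 How the source made its calls: active means current rise at least 3 SD above the untreated control mean in each of two repeat wells; inactive means the rest.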

Molecular target: Potassium voltage-gated channel subfamily KQT member 1 (Homo sapiens) (UniProt P51787)
Assay: KCNQ1 channel current potentiators, confirmation, orthogonal assay for KCNQ1 potentiator project, IonWorks patch clamp, KCNQ1-CHO cells (AID 493184);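 on current potentiation: percent change of the same well's current before compound addition so 0% = no change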
Conditions: automated patch clamp current, at 10 µM; hits give high values
Method in brief: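 Material: KCNQ1-expressing CHO cells; doses: 10 µM final, single point; probe or stimulus: voltage step from -90 mV holding to +40 mV, 2,000 ms; signal: automated voltage clamp, amphotericin B perforated patch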

Chain of Potassium voltage-gated channel subfamily KQT member 1 (Homo sapiens) (P51787 whole entry, looked up): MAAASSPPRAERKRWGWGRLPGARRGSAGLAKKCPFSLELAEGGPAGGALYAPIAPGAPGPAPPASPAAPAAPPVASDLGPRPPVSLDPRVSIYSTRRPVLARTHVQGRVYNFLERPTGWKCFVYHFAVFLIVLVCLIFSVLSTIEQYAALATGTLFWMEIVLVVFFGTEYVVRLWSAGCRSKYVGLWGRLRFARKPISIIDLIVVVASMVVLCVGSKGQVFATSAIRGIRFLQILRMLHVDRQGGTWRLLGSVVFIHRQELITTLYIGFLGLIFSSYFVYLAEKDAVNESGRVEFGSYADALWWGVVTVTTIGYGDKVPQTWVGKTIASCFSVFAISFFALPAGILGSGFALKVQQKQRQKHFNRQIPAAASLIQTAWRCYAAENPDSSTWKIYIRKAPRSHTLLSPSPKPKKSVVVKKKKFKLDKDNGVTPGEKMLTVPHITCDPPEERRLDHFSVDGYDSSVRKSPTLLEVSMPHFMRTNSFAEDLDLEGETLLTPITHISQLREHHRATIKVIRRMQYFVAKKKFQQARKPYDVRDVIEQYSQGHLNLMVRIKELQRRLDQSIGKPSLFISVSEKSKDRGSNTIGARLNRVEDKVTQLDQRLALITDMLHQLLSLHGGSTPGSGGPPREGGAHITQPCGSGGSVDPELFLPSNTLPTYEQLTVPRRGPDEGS

Structure (SMILES) | outcome | current potentiation
C[C@@H](NC(=O)OC(C)(C)C)c1nnc(S(=O)(=O)Cc2ccccc2)o1 | inactive | –
COc1ccc(N=Nc2ccc(O)c3ncccc23)cc1 | inactive | –
O=C(Nc1ccc(N2CCN(c3ccc(O)cc3)CC2)cc1)Oc1ccccc1 | inactive | –
OCCCCNCc1ccc(OCc2ccc(Cl)cc2)cc1 | inactive | –
Cc1cccc(CC2CC(=O)N(c3ccc(C)cc3Br)C2=O)c1 (stereo not given) | inactive | –
CCCN(CCC)C(=S)NC(=O)c1ccc(-c2ccccc2)cc1 | inactive | –
COc1cc(C(=O)NC(=S)NC(C)C)cc(OC)c1OC | inactive | –
O=C(Nc1nc2c(F)cc(F)cc2s1)C1COc2ccccc2O1 (stereo not given) | inactive | –
CCOC(=O)c1sc(N2N=C(C)C(N=Nc3cccc(C)c3)C2=O)nc1C (stereo not given) | inactive | –
O=C(NC(=S)Nc1ccccc1)c1cc(-c2ccccc2)nc2ccccc12 | inactive | –
Cc1ccccc1OCc1nnc(SCCN2CCCC2)n1-c1ccccc1 | inactive | –
CCOC(=O)c1cnc(SCC(=O)Nc2nc(C)c(C)s2)nc1N | inactive | –
O=[N+]([O-])c1ccc(/C=C/C2=NN(c3ccccc3)C(c3ccco3)C2)o1 (stereo not given) | inactive | –
CC(C)COn1c(=S)[nH]c2ccccc2c1=O | inactive | –
C/C(=N\Nc1nc2ccccc2[nH]1)c1ccc(Cl)s1 | inactive | –
CC(O)Cc1cn([C@@H](CCCCN)C(=O)N2CCNCC2)nn1 (stereo not given in full) | inactive | –
O=P(CCCCCCCCCP(=O)(c1ccccc1)c1ccccc1)(c1ccccc1)c1ccccc1 | inactive | –
CCOC(=O)C1(CCCc2ccccc2)CCN(Cc2cnc(C)s2)CC1 | inactive | –
COc1cccc(-c2nnc(Nc3nc4c(F)cccc4s3)o2)c1 | inactive | –
COC(=O)c1c(NS(=O)(=O)Cc2ccccc2)sc2c1CCCC2 | inactive | –

Structure (SMILES) | outcome | current potentiation
CC(C)c1nc2n[nH]c(N)c2c2c1CCCC2 | inactive | –
COc1ccc(OC)c(/C=C2\SC(=S)N(NS(=O)(=O)c3ccc(C)cc3)C2=O)c1 | – | 47.4% (active)
CC1(c2ccc(OC(F)F)cc2)NC(=O)N(CC(=O)Nc2ccc(OC(F)F)cc2)C1=O (stereo not given) | inactive | –
COc1ccc(NS(=O)(=O)c2ccc(N/N=C(\C)c3ccncc3)c([N+](=O)[O-])c2)cc1 | inactive | –
COCCn1c(SCC(=O)NCc2ccc3c(c2)OCO3)nnc1C(C)C | inactive | –
Cc1sc2nc(CN3CCOCC3)[nH]c(=S)c2c1C | inactive | –
CN(C)c1ccc(-c2nn3c(-c4ccccc4Cl)nnc3s2)cc1 | inactive | –
COc1ccc(-c2csc(NC(=O)C3=NN(c4ccccc4)C(=O)CC3)n2)cc1 | – | 101% (active)
O=C(NC(=S)Nc1ccccc1N1CCOCC1)c1ccc(-c2ccccc2F)o1 | inactive | –
O=c1c2cc(NC(=S)NCCCN3CCC(Cc4ccccc4)CC3)ccc2nc2n1CCCCC2 | inactive | –
Cc1ccc(Oc2ccc(NC(=O)Cn3ccsc3=N)cc2)cc1 | inactive | –
Cc1ccc(N=Cc2cc(Br)cc(Cl)c2O)cc1 | inactive | –
O=C(NC(=S)N1CCc2ccccc21)c1ccccc1Br | inactive | –
CCCCn1c(SCC(N)=O)nc2ccc(N3CCOCC3)cc2c1=O | inactive | –
O=C(NC(=S)Nc1nc2ccccc2s1)c1cccs1 | inactive | –
Cc1nc2ccccn2c1C(=O)N/N=C/c1ccccc1 | inactive | –
CC1Cc2ccccc2N1C(=S)NC(=O)c1cccc(Br)c1 (stereo not given) | inactive | –
CC(=O)N1CCN=C1SCc1ccc(F)cc1 | inactive | –
COc1ccccc1C(=O)NC(=S)NNC(=O)c1sc2ccccc2c1Cl | inactive | –
Cc1c(N=Cc2cc(Br)cc(Br)c2O)cccc1C(=O)O | inactive | –
